This is an account of results in article PMC3515069 (Toxicology, 2012).

SMILES strings stand for the structures. Entries after “also recorded” stand apart in the source; their conditions may differ. Read-outs that look alike come from different tables or passages of the source.

Series [1] addresses T1, AhR (Homo sapiens, UniProt P35869).
T1 sequence (P35869 11-848): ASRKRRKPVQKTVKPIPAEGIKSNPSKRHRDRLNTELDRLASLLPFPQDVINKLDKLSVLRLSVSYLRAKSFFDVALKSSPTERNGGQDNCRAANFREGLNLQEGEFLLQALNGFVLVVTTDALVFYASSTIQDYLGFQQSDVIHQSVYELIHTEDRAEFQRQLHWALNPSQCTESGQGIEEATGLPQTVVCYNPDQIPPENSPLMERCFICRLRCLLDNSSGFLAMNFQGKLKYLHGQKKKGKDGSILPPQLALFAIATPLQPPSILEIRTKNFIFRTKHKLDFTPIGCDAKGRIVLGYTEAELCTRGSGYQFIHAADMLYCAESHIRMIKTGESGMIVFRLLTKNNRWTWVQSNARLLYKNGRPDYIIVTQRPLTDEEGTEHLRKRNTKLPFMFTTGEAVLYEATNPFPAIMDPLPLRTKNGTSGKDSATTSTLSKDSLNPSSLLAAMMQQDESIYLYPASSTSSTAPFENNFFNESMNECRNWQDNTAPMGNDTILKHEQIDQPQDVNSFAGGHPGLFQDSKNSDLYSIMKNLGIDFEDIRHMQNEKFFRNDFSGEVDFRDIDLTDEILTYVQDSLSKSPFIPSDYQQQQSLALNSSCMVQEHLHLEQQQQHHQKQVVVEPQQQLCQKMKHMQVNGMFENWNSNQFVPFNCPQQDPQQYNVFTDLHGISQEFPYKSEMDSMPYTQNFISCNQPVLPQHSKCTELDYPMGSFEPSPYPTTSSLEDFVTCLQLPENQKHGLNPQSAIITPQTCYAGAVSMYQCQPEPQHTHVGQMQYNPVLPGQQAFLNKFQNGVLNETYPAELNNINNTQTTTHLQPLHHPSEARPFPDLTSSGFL
The note with it: MCF-7 cells, EROD analysis; ref Ciolino et al. (1999); cited from earlier work.

The target in series [2] is T2, AhR (Rattus norvegicus, UniProt P41738).
T2 sequence (P41738 10-853): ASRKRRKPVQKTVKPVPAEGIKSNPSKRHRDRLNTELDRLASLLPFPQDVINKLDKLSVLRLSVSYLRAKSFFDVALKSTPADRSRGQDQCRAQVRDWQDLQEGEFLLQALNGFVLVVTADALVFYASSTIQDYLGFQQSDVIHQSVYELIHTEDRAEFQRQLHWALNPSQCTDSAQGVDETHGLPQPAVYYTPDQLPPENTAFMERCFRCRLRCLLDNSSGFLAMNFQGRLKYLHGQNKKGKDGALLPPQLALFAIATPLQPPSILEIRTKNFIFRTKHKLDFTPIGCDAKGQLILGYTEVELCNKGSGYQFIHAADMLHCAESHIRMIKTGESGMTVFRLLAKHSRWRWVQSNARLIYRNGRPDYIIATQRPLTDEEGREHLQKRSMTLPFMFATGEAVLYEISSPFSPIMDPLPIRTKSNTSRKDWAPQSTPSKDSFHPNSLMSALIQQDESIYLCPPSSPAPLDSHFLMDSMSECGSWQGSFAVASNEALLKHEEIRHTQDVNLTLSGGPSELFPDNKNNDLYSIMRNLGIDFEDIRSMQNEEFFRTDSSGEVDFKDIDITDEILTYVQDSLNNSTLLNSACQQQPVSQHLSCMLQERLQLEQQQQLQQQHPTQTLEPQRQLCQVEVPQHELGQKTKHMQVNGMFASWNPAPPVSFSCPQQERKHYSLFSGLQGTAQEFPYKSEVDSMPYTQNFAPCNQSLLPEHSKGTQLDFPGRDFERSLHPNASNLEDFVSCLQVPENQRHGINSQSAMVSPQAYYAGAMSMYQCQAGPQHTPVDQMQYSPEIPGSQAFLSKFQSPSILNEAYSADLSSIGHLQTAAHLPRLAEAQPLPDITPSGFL
The series is described as follows: CYP1A1 mRNA induction by qRT-PCR, rat H4IIE cells. The note with it: for concentration inducing ~20% of the maximal response of 10 nM TCDD: rat H4IIE cells, CYP1A1 mRNA. For orientation: Real-time PCR tracks product formation cycle by cycle.

Series [3] addresses T1, AhR. It is filed as cell-based. The note with it: human MCF-7 cells; for antagonistic effect (in words): 100 μM Chr-13 or 10 μM Chr-19 with TCDD.
For series [4], the target named is T2, AhR. It is filed as cell-based. Conditions: rat H4IIE cells; for antagonistic effect (in words): 10 μM Chr-13 or 1 μM Chr-19 with TCDD, qRT-PCR.
The target of series [5] is T1, AhR.
Series [6] deals with AhR (Mus musculus, UniProt P30561). Kind of series: AhR agonist luciferase induction, mouse H1L6.1c2 cells. It is filed as cell-based. Conditions: 10 μM; for AhR agonist activity (in words): luciferase; for AhR-dependent luciferase induction, normalised to maximal TCDD response: 24 hours, 1 nM TCDD = 100%. In short, it runs like this: (§1)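 Mouse H1L6.1c2 (from Hepa1c1c7) and human HG2L6.1c3 (from HepG2) hepatoma lines stably carry firefly luciferase under four DREs upstream of the MMTV promoter. Cells were exposed for 24 h at 37°C to test compound (10 mM DMSO stock) in 0.1% DMSO, TCDD (mouse 1 nM, human 10 nM) or vehicle. Cells were PBS-washed and lysed, and luminescence was read. DMSO background was subtracted and values normalised to TCDD = 100%. S.D., n = 3.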

Series [7] concerns the target T1, AhR. Kind of series: CYP1A1 mRNA induction by qRT-PCR, human MCF-7 cells. Conditions: for concentration inducing ~20% of the maximal response of 10 nM TCDD: concentrations up to 100 μM.
For series [8], the target named is T2, AhR.
Series [9] deals with T1, AhR. The series is described as follows: AhR agonist luciferase induction, human HG2L6.1c3 cells. It is filed as cell-based. The note with it: 10 μM. In short, it runs like this:
as §1

Series [10] deals with T1, AhR. Kind of series: AhR antagonist luciferase assay. In kind it is cell-based. The note with it: human HG2L6.1c3 cells, 10 μM with 10 nM TCDD.
Series [11] relates to AhR. Conditions: ref Ciolino and Yeh, 1999; cited from earlier work.
Series [12] concerns the target T1, AhR. The note with it: human cells; ref Van der Heiden et al., 2007; cited from earlier work.
Series [13] concerns the target T2, AhR. Conditions: rat H4IIE cells; ref Van der Heiden et al., 2007; cited from earlier work.
The test system of series [14] is AhR. The note with it: ref Medjakovic and Jungbauer, 2008; cited from earlier work.

Chain of AhR (Mus musculus, UniProt P30561) (P30561 10-805 limits assumed): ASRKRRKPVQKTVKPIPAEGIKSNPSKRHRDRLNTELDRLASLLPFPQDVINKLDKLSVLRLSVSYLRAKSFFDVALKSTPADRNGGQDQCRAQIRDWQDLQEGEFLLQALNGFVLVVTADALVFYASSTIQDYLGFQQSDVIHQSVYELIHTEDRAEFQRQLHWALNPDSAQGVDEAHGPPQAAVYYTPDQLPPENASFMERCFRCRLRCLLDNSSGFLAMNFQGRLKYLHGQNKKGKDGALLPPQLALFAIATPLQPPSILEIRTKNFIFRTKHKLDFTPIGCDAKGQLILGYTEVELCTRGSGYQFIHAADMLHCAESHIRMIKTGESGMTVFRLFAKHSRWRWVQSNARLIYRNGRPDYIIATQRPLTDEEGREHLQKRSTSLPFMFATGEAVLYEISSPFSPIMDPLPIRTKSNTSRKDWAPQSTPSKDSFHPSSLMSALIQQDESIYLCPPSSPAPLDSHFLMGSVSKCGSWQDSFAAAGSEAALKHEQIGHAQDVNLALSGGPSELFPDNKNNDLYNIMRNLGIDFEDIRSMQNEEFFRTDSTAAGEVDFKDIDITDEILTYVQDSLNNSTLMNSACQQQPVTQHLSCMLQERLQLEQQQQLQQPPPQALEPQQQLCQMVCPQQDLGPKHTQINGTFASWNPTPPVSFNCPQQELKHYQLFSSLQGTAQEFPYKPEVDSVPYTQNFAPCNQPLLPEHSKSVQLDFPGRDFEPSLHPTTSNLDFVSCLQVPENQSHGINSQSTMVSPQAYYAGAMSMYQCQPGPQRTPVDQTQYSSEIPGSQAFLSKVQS
Chain of AhR (Mus musculus, UniProt P30561) (P11499 whole entry partner): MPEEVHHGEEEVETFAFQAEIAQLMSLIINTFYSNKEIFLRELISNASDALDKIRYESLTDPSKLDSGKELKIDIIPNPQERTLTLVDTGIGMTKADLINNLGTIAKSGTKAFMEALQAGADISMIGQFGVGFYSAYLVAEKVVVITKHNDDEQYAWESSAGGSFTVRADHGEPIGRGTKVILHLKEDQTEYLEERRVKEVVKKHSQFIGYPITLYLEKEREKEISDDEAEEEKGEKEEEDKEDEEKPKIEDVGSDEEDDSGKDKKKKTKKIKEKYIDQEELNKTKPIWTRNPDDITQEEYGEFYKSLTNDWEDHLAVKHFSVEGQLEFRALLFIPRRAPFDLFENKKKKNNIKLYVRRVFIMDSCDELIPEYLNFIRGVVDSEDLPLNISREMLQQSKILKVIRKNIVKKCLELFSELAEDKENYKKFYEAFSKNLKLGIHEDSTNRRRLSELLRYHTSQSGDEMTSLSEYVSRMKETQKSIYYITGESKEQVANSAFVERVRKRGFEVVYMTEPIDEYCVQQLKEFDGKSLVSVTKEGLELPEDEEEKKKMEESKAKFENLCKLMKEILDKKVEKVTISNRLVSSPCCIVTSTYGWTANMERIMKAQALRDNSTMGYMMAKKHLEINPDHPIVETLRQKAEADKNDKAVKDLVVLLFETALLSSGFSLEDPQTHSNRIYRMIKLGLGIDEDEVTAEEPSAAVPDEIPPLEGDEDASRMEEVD
Chain of AhR (Mus musculus, UniProt P30561) (O08915 whole entry partner): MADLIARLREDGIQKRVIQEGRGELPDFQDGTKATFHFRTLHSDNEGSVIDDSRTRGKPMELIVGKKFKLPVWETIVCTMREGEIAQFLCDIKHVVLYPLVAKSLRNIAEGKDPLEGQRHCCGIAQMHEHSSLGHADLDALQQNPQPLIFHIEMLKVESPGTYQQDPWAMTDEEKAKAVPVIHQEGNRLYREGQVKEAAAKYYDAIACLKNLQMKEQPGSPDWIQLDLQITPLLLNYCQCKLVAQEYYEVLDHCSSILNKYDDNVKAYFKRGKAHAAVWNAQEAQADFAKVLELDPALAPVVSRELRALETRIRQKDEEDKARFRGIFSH

Regarding `O=c1c(O)c(-c2ccc(O)cc2)oc2cc(O)cc(O)c12` [kaempferol], the “AhR activity (in words)” value at AhR [1] is given as “antagonist”.

In general, EC50 refers to the concentration needed to bring the measured effect to its halfway point. A higher EC50 goes with lower potency in that assay. Regarding `COc1ccc(-c2cc3cc(Cl)ccc3oc2=O)cc1` [Chr-19, 6-Chloro-3-(4′-methoxy)phenylcoumarin], the “concentration inducing ~20% of the maximal response of 10 nM TCDD” value at AhR [2] was 1 µM; on AhR [7] (human MCF-7 cells, CYP1A1 mRNA), 10 µM. In addition, the “reduction of the potency of TCDD” value at AhR [3] (10 μM Chr-19) turned out to be 3 fold. The “antagonistic effect (in words)” value at AhR [3] (qRT-PCR) was “weak antagonist”; on AhR [4] it was “no shift of the TCDD curve to the right”. In addition, on AhR [3] (qRT-PCR, 10 μM), the “reduction of the response to 10 nM TCDD” value was 10%. The EC50 was 140 µM on AhR [5] and 7.7 µM on AhR [8]. Besides, the “AhR agonist activity (in words)” value at AhR [6] is listed as “weak agonist”; at AhR [9], “induced significant levels; also recorded: weak agonist”. Further, the “more potent in rat H4IIE than in human MCF-7 cells” value on AhR [8] is “approximately 20 fold”. In addition, the “AhR antagonist activity (in words)” value at AhR [10] is reported as “antagonised; also recorded: antagonist”.

For the molecule `O=c1c(O)c(-c2ccc(O)c(O)c2)oc2cc(O)cc(O)c12` [quercetin, Quercetin], on AhR [1], the “AhR activity (in words)” value is recorded as “AhR agonist”.

Consider `COc1ccc2c(=O)c(-c3ccc(Cl)cc3)c(N)oc2c1` [Chr-13, 2-amino-3-(4′-chlorophenyl)-7-methoxychromen-4-one], for which it took 41.5 µM to reach a half-maximal effect at AhR [2] (EC50). For the same molecule, the “concentration inducing ~20% of the maximal response of 10 nM TCDD” value at AhR [2] is 10 µM; at AhR [7] (human MCF-7 cells, CYP1A1 mRNA), “no response was detected”. Moreover, the “reduction of the potency of TCDD” value on AhR [3] (100 μM Chr-13) was 5 fold. The “antagonistic effect (in words)” value on AhR [3] (qRT-PCR) is “weak antagonist”; at AhR [4] it was “no antagonistic effects”. For the same molecule, the “background induction, % of the maximal induction” value on AhR [4] (10 μM Chr-13 added to TCDD C/R curve) is ~ 25%. The “AhR-dependent luciferase induction, normalised to maximal TCDD response” value on AhR [6] is given as 50%; on AhR [6] (listed as Chr 13), “greater than 30%”. The “AhR agonist activity (in words)” value on AhR [6] is recorded as “strong agonist”. The “EC50 (95% Confidence interval)” value at AhR [7] (human MCF-7 cells, CYP1A1 mRNA, 4 hours, assuming maximal response is reached) is “could not be obtained; also recorded: No agonistic effect”. The “AhR antagonist activity (in words)” value on AhR [10] is “antagonised; also recorded: strong antagonist”.

For `Nc1oc2ccccc2c(=O)c1-c1ccc(Cl)cc1` [Chr-4], the “AhR antagonist activity (in words)” value at AhR [10] is recorded as “antagonised”.

As for `O=c1c(O)c(-c2ccccc2)oc2cc(O)cc(O)c12` [galangin], in the series with AhR [11], the “AhR activity (in words)” value is “AhR antagonist”.

Consider `O=c1cc(-c2ccccc2)oc2cc(O)cc(O)c12` [chrysin], for which the “AhR activity (in words)” value at AhR [12] is on record as “partial agonist”. Further, the “AhR antagonistic effect (in words)” value at AhR [13] was “no antagonistic effects”.

As to `Clc1cc2c(cc1Cl)Oc1cc(Cl)c(Cl)cc1O2` [TCDD, 2,3,7,8-tetrachlorodibenzo-p-dioxin, reference compound], the results for the EC50 at AhR [2] and on AhR [7] were 0.000113 µM and 0.000661 µM, respectively. Moreover, at AhR [7] (ratio of CYP1A1 mRNA EC50s, p<0.0001), the “potency lower in human MCF-7 than in rat H4IIE cells” value is given as 6 fold.

As for `COc1ccc(-c2coc3cc(O)cc(O)c3c2=O)cc1` [Biochanin A], the “less potent than TCDD” value in the series with AhR [14] is 100 fold.
